Experiments:
Rattus norvegicus [1] = assay: % inhibition of AI pressor response at 30 minutes after intravenous administration of 0.5 micro mol/kg of compound in rat; format: functional
Outline: (§1)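 Normotensive rats given intravenous angiotensin I challenges to raise mean arterial pressure. Compound dosed intravenously at 0.5 μmol/kg. Pressor response measured before dosing (control) and at set times afterward. Percent change from the control response taken as % inhibition. Maximal response usually seen about 2 min after dosing.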

Rattus norvegicus [2] = assay: 50% inhibition of the AI pressor response in normotensive rat after intravenous administration at a dose 0.5 umol/kg; format: functional
Rattus norvegicus [3] = assay: % inhibition of AI pressor response at 2 minutes after intravenous administration of 0.5 micro mol/kg of compound in rat; format: functional; outline: as §1
Neprilysin = target: T1, Neprilysin (Rattus norvegicus, UniProt P07861); assay: In vitro inhibition of neutral endopeptidase purified from rat kidney using fluorimetry assay; details: read-out: I50
T1 sequence (P07861 whole entry): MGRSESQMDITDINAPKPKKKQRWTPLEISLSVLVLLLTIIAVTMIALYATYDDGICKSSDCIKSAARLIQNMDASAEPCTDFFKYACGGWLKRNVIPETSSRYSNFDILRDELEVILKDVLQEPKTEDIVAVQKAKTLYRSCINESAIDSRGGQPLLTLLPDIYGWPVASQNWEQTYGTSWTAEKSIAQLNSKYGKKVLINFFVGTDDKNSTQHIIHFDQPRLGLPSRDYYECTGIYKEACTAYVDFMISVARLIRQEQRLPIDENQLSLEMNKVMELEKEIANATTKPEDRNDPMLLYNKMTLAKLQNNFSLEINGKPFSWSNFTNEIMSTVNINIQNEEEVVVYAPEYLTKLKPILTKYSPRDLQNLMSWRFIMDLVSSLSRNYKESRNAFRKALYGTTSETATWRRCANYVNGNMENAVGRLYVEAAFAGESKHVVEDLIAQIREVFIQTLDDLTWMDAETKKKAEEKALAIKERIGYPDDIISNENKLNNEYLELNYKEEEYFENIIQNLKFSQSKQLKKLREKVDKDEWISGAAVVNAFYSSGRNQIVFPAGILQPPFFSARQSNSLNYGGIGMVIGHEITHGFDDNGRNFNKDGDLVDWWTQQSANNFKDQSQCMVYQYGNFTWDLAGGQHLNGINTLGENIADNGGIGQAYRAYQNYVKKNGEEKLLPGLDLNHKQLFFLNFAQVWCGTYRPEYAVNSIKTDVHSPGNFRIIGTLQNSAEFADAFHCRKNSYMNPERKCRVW
Outline: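 Enzyme from purified rat kidney; fluorometric read-out with dansyl-Gly-Phe-Arg as substrate; I50 reported.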

[4] = target: T2, Angiotensin-converting enzyme (Oryctolagus cuniculus, UniProt P12822); assay: In vitro inhibition of ACE (Angiotensin I converting enzyme) isolated from rabbit lung extract; details: read-out: I50
T2 sequence (P12822 whole entry): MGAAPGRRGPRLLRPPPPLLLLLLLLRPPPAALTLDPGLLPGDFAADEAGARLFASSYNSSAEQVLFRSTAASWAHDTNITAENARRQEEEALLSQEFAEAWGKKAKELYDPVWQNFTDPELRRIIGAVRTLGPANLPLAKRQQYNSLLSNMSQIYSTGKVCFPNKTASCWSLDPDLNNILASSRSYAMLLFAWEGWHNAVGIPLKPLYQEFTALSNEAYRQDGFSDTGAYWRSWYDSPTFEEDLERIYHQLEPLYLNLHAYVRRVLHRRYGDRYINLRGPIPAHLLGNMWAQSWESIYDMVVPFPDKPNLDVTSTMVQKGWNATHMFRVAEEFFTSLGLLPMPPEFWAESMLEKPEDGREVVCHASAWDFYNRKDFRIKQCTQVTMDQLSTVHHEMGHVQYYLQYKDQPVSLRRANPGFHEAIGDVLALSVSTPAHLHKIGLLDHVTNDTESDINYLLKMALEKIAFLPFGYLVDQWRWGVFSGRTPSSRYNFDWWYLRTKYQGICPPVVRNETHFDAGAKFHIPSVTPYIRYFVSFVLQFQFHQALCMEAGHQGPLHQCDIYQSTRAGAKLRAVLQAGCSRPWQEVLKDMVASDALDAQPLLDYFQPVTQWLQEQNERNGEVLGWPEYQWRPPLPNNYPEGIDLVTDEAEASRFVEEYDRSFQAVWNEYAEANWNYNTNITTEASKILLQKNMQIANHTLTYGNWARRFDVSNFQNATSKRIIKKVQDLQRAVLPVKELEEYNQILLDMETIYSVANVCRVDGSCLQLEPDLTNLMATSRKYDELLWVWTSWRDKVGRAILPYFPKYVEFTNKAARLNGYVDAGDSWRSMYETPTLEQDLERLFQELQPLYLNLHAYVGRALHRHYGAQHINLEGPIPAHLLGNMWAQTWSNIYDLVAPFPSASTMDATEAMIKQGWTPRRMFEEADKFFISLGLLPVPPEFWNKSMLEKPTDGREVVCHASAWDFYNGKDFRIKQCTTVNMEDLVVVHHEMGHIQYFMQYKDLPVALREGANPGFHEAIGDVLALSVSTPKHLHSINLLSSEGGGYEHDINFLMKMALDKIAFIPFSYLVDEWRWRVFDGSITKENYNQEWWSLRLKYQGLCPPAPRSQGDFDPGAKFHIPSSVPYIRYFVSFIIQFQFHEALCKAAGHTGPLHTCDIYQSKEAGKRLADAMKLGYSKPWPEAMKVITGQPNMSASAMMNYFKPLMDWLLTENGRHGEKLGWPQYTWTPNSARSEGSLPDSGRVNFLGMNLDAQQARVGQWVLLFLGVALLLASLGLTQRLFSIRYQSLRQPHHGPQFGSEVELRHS
Outline: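 Enzyme source is rabbit lung extract; substrate hippuryl-L-histidyl-L-leucine (HHL); I50 reported.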

Rattus norvegicus [5] = assay: Decreased Mean arterial pressure (MAP) in rat after single oral dose of 30 umol/kg; format: functional, Artery
Outline: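 Conscious sodium-depleted spontaneously hypertensive rats, n = 7 per group. Single oral dose of 30 μmol/kg (~12 mg/kg); vehicle 5% NaHCO3. Mean arterial pressure followed as change from pre-dose baseline over 24 h.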

Rattus norvegicus [6] = assay: % inhibition of AI pressor response at 60 minutes after intravenous administration of 0.5 micro mol/kg of compound in rat; format: functional; outline: as §1
Rattus norvegicus [7] = assay: % inhibition of AI pressor response at 120 minutes after intravenous administration of 0.5 micro mol/kg of compound in rat; format: functional; outline: as §1

| IC50 (Neprilysin) | IC50 [4] | SMILES | Inhibition (Rattus norvegicus [1]) | ED50 (Rattus norvegicus [2]) | Inhibition (Rattus norvegicus [3]) | MAP (Rattus norvegicus [5]) | Inhibition (Rattus norvegicus [6]) | Inhibition (Rattus norvegicus [7]) |
| --- | --- | --- | --- | --- | --- | --- | --- | --- |
| 42 nM | 5 nM | CCOC(C)=O.O=C(N[C@H]1CS[C@H]2CCC[C@@H](C(=O)O)N2C1=O)[C@@H](S)Cc1ccccc1 | 3% | 0.23 µmol/kg | 78% | – | – | – |
| – | – | CCC(=O)O[C@@H](O[P@](=O)(CCCCc1ccccc1)CC(=O)N1C[C@H](C2CCCCC2)C[C@H]1C(=O)O)C(C)C [FOSINOPRIL] | – | – | – | 20 mmHg | – | – |
| 8 nM | 5 nM | O=C(N[C@H]1CCS[C@H]2CCC[C@@H](C(=O)O)N2C1=O)[C@@H](S)Cc1ccccc1 [OMAPATRILAT] | 66% | 0.07 µmol/kg | 76% | 40 mmHg | 60% | 58% |
| – | – | O=C(N[C@H]1CCC[C@H]2CCC[C@@H](C(=O)O)N2C1=O)[C@@H](S)Cc1ccccc1 | 65% | – | 71% | – | 35% | 11% |
| 26 nM | 7 nM | O=C(N[C@H]1CCO[C@H]2CC[C@@H](C(=O)O)N2C1=O)[C@@H](S)Cc1ccccc1 | 63% | 0.06 µmol/kg | 79% | – | 3% | – |
| 4 nM | 4 nM | O=C(N[C@H]1CCS[C@H]2CC[C@@H](C(=O)O)N2C1=O)[C@@H](S)Cc1ccccc1 | 76% | 0.03 µmol/kg | 82% | – | 60% | 25% |
| – | – | O=C(N[C@H]1CCC[C@H]2CC[C@@H](C(=O)O)N2C1=O)[C@@H](S)Cc1ccccc1 | 34% | – | 75% | – | 3% | – |
| 9 nM | 8 nM | CCOC(C)=O.O=C(N[C@H]1CCO[C@H]2CCC[C@@H](C(=O)O)N2C1=O)[C@@H](S)Cc1ccccc1 | 3% | 0.05 µmol/kg | 83% | – | – | – |
